SIRT5 block: blocks human SIRT5 desuccinylation of peptide. Purified SirT5, succinyl-peptide AMC, trypsin-coupled fluorescence. inhibition, % at 15 µM. AID 652115. 330,000 compounds, 1.1% hits; in the data active = inhibition above about 15%
NSD2 HMT inh: inhibitors of human histone methyltransferase NSD2; inhibition, % at 12.5 µM; NSD2 peptide methylation, AlphaScreen, 120 min; 310,000 compounds, 0.54% hits; AID 743445; in the data active = inhibition above about 50%
UCH37 DUB inh: blocks the human deubiquitinase UCH37 | Q9Y5K5 | purified proteasome/UCH37, Ub-AMC cleavage fluorescence | inhibition, % (no concentration beside the values) | 330,000 compounds, 0.33% hits | AID 588478;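 active = mean inhibition over replicate wells above about 20%, limit read from the data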;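 note: 0% = compound-free wells with enzyme and 100% = wells lacking proteasome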
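System: Proteasome-associated human UCH37 deubiquitinase; Input: 0.15 nM proteasome in added enzyme buffer; Also added: Ub-AMC substrate from 1 µM stock; Incubation: 30 min compound-proteasome preincubation then 25 min substrate reaction, room temperature; Detection: fluorescence, ex 355 nm, em 460 nm; Read-out: % inhibition of Ub-AMC cleavage fluorescence; Benchmarks: no-proteasome and no-compound wells.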
Casp6 inh: caspase-6 (human) enzyme inhibition | inhibition, % at 12.5 µM | 350,000 compounds, 0.53% hits | purified caspase-6, Z-VEID-R110 cleavage fluorescence | P55212 | AID 686996;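 active = mean inhibition across replicates at least about 35%, with every replicate also reaching that limit, limit read from the data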;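 note: 0% = median of neutral control wells and 100% = no fluorescence left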
FGF22 binding: FGF22 (human) thermal shift binding; Q9HCT0; recombinant FGF22 thermal shift, SYPRO orange fluorescence; percent of sucrose octasulfate shift, DMSO zero; activity (Tm shift, normalised), % at 9.99 µM; 340,000 compounds, 1.5% hits; AID 651658;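 active = mean Tm shift, scaled 0 neutral to 100 positive control, at about 1.3% or above, every replicate too, limit read from the data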
The depositor's hits bear a star; · = not tested or not shown; ! = not active in a repeat. Only some compounds are listed: those with a hit (about 2.6% of all), similar ones and a draw of the others.

SMILES	SIRT5 block	NSD2 HMT inh	UCH37 DUB inh	Casp6 inh	FGF22 binding
C[C@@H]1CCCCO[C@H](CN(C)C(=O)C2CCCCC2)[C@H](C)CN([C@@H](C)CO)C(=O)c2cc(NC(=O)Nc3ccc(F)cc3)ccc2O1	16*	·	·	1	0
COc1ccc(N(/N=C2\Sc3ccccc3C2=O)C(C)=O)cc1	·	-5	·	·	·
CSc1nc(N)nc2c1ncn2CC(=O)NCC1CCCO1 (stereo not drawn)	31*	·	3	1	0
C[C@@H]1CN([C@@H](C)CO)S(=O)(=O)c2ccc(Br)cc2O[C@H]1CN(C)S(=O)(=O)c1cccc(F)c1	2	·	·	1	0
CO[C@@H]1CN(C)C(=O)c2cc(NC(=O)NC(C)C)ccc2OC[C@@H](C)N(C(=O)CC2CC2)C[C@H]1C	0	·	·	-1	0
COc1cccc(-c2ccc3c(c2)O[C@@H](CN(C)C(C)=O)[C@@H](C)CN([C@H](C)CO)S3(=O)=O)c1	-3	·	·	-2	0
OC(c1ccc(F)cc1)c1ncc(-c2ccccc2F)[nH]1 (stereo not drawn)	-1	1	·	39*	0
Cc1noc(C)c1NC(=O)N[C@@H]1CC[C@@H](CCNC(=O)C2CC2)O[C@@H]1CO	0	·	·	-1	0
COc1ccc(C(=O)OC(C)CN2CCN(C)CC2)cc1 (stereo not drawn)	-1	1	1	-1	0
NN1C(=O)/C(=C2/Sc3ccccc3N2CCCS(=O)(=O)O)SC1=S	7	10	6	55*	0
COc1cccc(NC(=O)N[C@H]2CC[C@H](CC(=O)N3CCCCC3)O[C@H]2CO)c1	-3	·	·	0	0
O=C1C(SCCO)=C(SCCO)C(=O)c2ccccc21	-6	·	·	6	0
COC(=O)c1cc(C#N)c(Oc2ccc(OC)cc2)nc1C	·	-1	1	·	·
CCCCCCc1c(O)nc(SCCN2CCOCC2)[nH]c1=O	0	1	2	0	44*
C[C@H](CO)N1C[C@H](C)[C@H](CN(C)C(=O)Nc2ccc(C(F)(F)F)cc2)Oc2c(NC(=O)c3ccc(-c4nccs4)cc3)cccc2C1=O	6	·	·	0	0
O=C(CCNC(=O)C1CCN(S(=O)(=O)c2ccccc2)CC1)NCc1cccnc1	·	·	·	-1	43*
CCn1nnc(NC(=O)c2ccc([N+](=O)[O-])o2)n1	·	23	3	2	43*
COc1ccc(/C=C/C2=NN(Cc3ccccc3)C(=O)CC2)cc1	2	16	8	-2	43*
O=C(C[C@@H]1CC[C@@H]2[C@H](COC[C@H](O)CN2S(=O)(=O)c2cccc(F)c2)O1)Nc1ccccc1	·	·	·	·	0
CCN(CC)CCCOc1nc(C)nc2c1oc1ccccc12	·	65*	·	·	·
C[C@H]1CN([C@@H](C)CO)C(=O)Cc2cc(NC(=O)Nc3ccc(C(F)(F)F)cc3)ccc2O[C@H]1CN(C)C(=O)Nc1ccc(F)cc1	-3	·	·	5	0
Cc1ccccc1S(=O)(=O)N1CCCCN2[C@H](CO)[C@H](c3ccc(-c4cccc(F)c4)cc3)[C@H]2C1	12	·	·	-1	-1
CC(C)NC(=O)Nc1ccc2c(c1)C(=O)N([C@@H](C)CO)C[C@@H](C)[C@@H](CN(C)C(=O)Nc1cccc3ccccc13)O2	-1	·	·	46*	0
COc1ccc(NC(=O)Nc2ccc3c(c2)C(=O)N([C@@H](C)CO)C[C@@H](C)[C@H](CN(C)Cc2ccncc2)OCCCC[C@@H](C)O3)cc1	4	·	·	-2	1
Cc1ccc(NC(=O)c2ccc(CN3CCc4ccccc4C3)cc2)cc1	·	3	22*	·	·
SMILES	SIRT5 block	NSD2 HMT inh	UCH37 DUB inh	Casp6 inh	FGF22 binding
COC(=O)[C@@]1(Cc2ccccc2)[C@H]2C(=O)N(C)C(=O)[C@H]2[C@H]2CN=C(SCc3ccc(Cl)cc3)N21	0	·	0	-1	43*
Cc1c(NC(=O)c2cccc(S(=O)(=O)N(C)c3ccccc3)c2)c(=O)n(-c2ccccc2)n1C	0	-1	3	1	0
Cc1ccc(C(NC(=O)N2CCOCC2)C(Cl)(Cl)Cl)cc1F (stereo not drawn)	-3	-3	-1	0	0
CN(C)c1ccc(/C=C2/SC(=O)N(CCN=C3NS(=O)(=O)c4ccccc43)C2=O)cc1	18*	-2	·	0	0
CCN(CC)C(=O)Cn1cc(C(=O)C(=O)N2CC=C(c3ccccc3)CC2)c2ccccc21	1	0	3	7	43*
COC1OCC(O)C(OC(=O)c2ccccc2)C1OC(=O)c1ccccc1 (stereo not drawn)	·	2	5	1	43*
N#C/C(=C/c1cc(Cl)c(O)c(Cl)c1)C(=O)N1CCCCC1	4	3	8	1	0
O=C(Nc1ccc(C(=O)O)cc1)/C(=C\c1ccco1)NC(=O)c1ccc(Br)cc1	24*	10	·	10	0
COc1ccccc1NS(=O)(=O)c1cc(NC(=O)c2ccc(NC(C)=O)cc2)ccc1N1CCOCC1	-2	0	6	-1	0
COc1ccc(C=NNc2cc(C)nc(N3CCOCC3)n2)cc1	·	·	7	·	·
C[C@@H]1CN([C@@H](C)CO)C(=O)c2cc(NC(=O)Nc3ccccc3)ccc2O[C@@H](C)CCCCO[C@@H]1CN(C)S(=O)(=O)c1ccc(Cl)cc1	0	·	·	-1	0
Cc1ccc(NC(=O)CSc2sc3c(O)cc(=O)[nH]c3c2C#N)c(F)c1	·	·	·	29	0
O=C(CSc1ccccc1)Nc1nccs1	5	-1	3	-3	0
CCSc1nnc(CNC(=O)c2ccccc2F)n1-c1ccccc1OC	2	3	-1	4	43*
Cc1cc(C)cc(N(CC(=O)N2CCCCCC2)S(C)(=O)=O)c1	3	-1	1	36*	0
CCCC[n+]1ccn(C2=C([O-])c3ccccc3C(=O)/C2=N\S(=O)(=O)c2ccc(Br)cc2)c1	0	31	19	1	0
COc1cccc(NC(=S)/C(=C(\[O-])c2cc(C)n(-c3ccccc3F)c2C)[n+]2ccc(N(C)C)cc2)c1	0	7	10	1	43*
CCOC(=O)/C(C#N)=C/c1cccn1-c1ccc(Cl)cc1	-1	1	-57	-2	0
CC(C)C#Cc1ccc2c(c1)O[C@H](CN(C)S(C)(=O)=O)[C@@H](C)CN([C@@H](C)CO)S2(=O)=O	1	·	·	-1	0
CC(=O)N[C@@H]1CC[C@@H](CCNC(=O)C2CCCC2)O[C@H]1CO	-2	·	·	0	0
COc1ccc(NC(=O)Nc2ccc3c(c2)C(=O)N([C@H](C)CO)C[C@@H](C)[C@@H](CN(C)Cc2ccc(Cl)c(Cl)c2)O3)cc1	3	·	·	3	-1
COc1ccc(NC(=O)C2CC(=O)N=C(N)S2)cc1 (stereo not drawn)	1	-2	1	-5	43*

Bioassay records deposited in PubChem by several laboratories.
